For one series, the system named is Streptococcus pyogenes. In words: Antibacterial activity against Streptococcus pyogenes ATCC 49399 after 16 to 20 hrs by broth microdilution method. The series is classed as functional. (In broth dilution the organism is exposed to a series of concentrations in liquid medium.)
The test system of series [1] is Staphylococcus epidermidis. In words: Antibacterial activity against Staphylococcus epidermidis ATCC 35547 after 16 to 20 hrs by broth microdilution method. The series is classed as functional.
The test system of another series is Enterococcus faecalis. In words: Antibacterial activity against Enterococcus faecalis ATCC 29212 after 16 to 20 hrs by broth microdilution method. In kind it is functional.
For series [2], the system named is Enterococcus faecium. Put plainly: Antibacterial activity against vancomycin-resistant Enterococcus faecium 106 clinical isolate after 16 to 20 hrs by broth microdilution method.
Series [3] has as its system Staphylococcus aureus. Put plainly: Antibacterial activity against methicillin-sensitive Staphylococcus aureus ATCC 29213 after 16 to 20 hrs by broth microdilution method. In kind it is functional.
Series [4] relates to Staphylococcus aureus. In words: Antibacterial activity against mecA-positive, methicillin/oxacillin/tetracycline-resistant and vancomycin/linezolid susceptible Staphylococcus aureus COL after 16 to 20 hrs by broth microdilution method. In kind it is functional.
Series [5] relates to Enterococcus faecium. Put plainly: Antibacterial activity against Enterococcus faecium NCTC 7171 after 16 to 20 hrs by broth microdilution method. In kind it is functional.
The test system of series [6] is Staphylococcus haemolyticus. Put plainly: Antibacterial activity against Staphylococcus haemolyticus ATCC 29970 after 16 to 20 hrs by broth microdilution method. In kind it is functional.
The subject of series [7] is Staphylococcus aureus. In words: Antibacterial activity against mecA-positive, ciprofloxacin/gentamicin/oxacillin/penicillin/linezolid-resistant Staphylococcus aureus NRS119 after 16 to 20 hrs by broth microdilution method. The series is classed as functional.
The test system of series [8] is Staphylococcus aureus. In words: Antibacterial activity against vancomycin/methicillin-resistant Staphylococcus aureus VRS1 clinical isolate after 16 to 20 hrs by broth microdilution method. In kind it is functional.
The test system of another series is Streptococcus oralis. In words: Antibacterial activity against Streptococcus oralis ATCC 9811 after 16 to 20 hrs by broth microdilution method. The series is classed as functional.
Another series has as its system HepG2. Put plainly: Cytotoxicity against human HepG2 cells assessed as cell viability after 16 hrs by XTT assay. The series is classed as cell-based. Conditions: HepG2, 16 h. In short, it runs like this: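 HepG2 cells were run in triplicate in an XTT viability assay. IC50 was derived from the concentration–response data.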
A short description of series [9]: Plasma protein binding in human at 10 uM after 6 hrs by equilibrium dialysis assay. In kind it is ADME, cell-free. (In general: Equilibrium dialysis compares concentrations on both sides of a semipermeable membrane.)

Converted amounts (≈) assume the structure as drawn.

Turning to `CN[C@H](CC(C)C)C(=O)N[C@H]1C(=O)N[C@@H](CC(N)=O)C(=O)N[C@H]2C(=O)N[C@H]3C(=O)N[C@H](C(=O)N[C@H](C(=O)O)c4cc(O)cc(O)c4-c4cc3ccc4O)[C@H](O)c3ccc(c(Cl)c3)Oc3cc2cc(c3O[C@@H]2O[C@H](CO)[C@@H](O)[C@H](O)[C@H]2O[C@H]2C[C@](C)(N)[C@H](O)[C@H](C)O2)Oc2ccc(cc2Cl)[C@H]1O` [VANCOMYCIN], the MIC against Streptococcus pyogenes came out at 0.6 µg/mL (≈ 0.414 µM); in series [1], 16 µg/mL (≈ 11 µM); in the series on Enterococcus faecalis it was 2 µg/mL (≈ 1.38 µM); in the series on Enterococcus faecium [2], 256 µg/mL (≈ 177 µM). In turn, `O=C1C[C@@H](c2nc(-c3ccc(Oc4ccc(C(F)(F)F)cc4)cc3)no2)CN1` showed an MIC against Staphylococcus aureus [3] not below 128 µg/mL. The molecule `Nc1ccc(-c2nc(-c3ccc(Oc4ccccc4)cc3)no2)cc1` gave an MIC with Staphylococcus aureus [3] of 4 µg/mL (≈ 12.1 µM). For `Oc1cccc(-c2nc(-c3ccc(Oc4ccccc4)cc3)no2)c1`, the MIC in the series on Staphylococcus aureus [3] is not below 128 µg/mL.

Molecule `O=C(Nc1c[nH]nc1-c1nc(-c2ccc(Oc3ccc(C(F)(F)F)cc3)cc2)no1)c1ccccc1` registered an MIC against Staphylococcus aureus [3] not below 128 µg/mL. For `FC(F)(F)c1ccc(Oc2ccc(-c3noc(-c4c[nH]c5ncccc45)n3)cc2)cc1`, the MIC in the series with Staphylococcus aureus [3] is not below 128 µg/mL.

`Nc1ccc(-c2nc(-c3ccc(Oc4ccc(C(F)(F)F)cc4)cc3)no2)cc1` showed an MIC against Staphylococcus aureus [3] of 1 µg/mL (≈ 2.52 µM). Still for that read-out and setting: the value for `Nc1ccc(-c2nc(-c3ccc(Oc4ccccc4)cc3)no2)c(O)c1` was not below 128 µg/mL; that for `COc1ccc(-c2nc(-c3ccc(Oc4ccc(C(F)(F)F)cc4)cc3)no2)cc1OC` was not below 128 µg/mL; that for `Fc1ccc(Oc2ccc(-c3noc(-c4cc[nH]n4)n3)cc2)cc1` was not below 128 µg/mL. Same read-out and setting: to `Nc1cc(-c2nc(-c3ccc(Oc4ccc(F)cc4)cc3)no2)ccc1O` belongs not below 128 µg/mL.

Turning to `FC(F)(F)c1ccc(Oc2ccc(-c3noc(-c4c[nH]cn4)n3)cc2)cc1`, the MIC in the series on Staphylococcus aureus [4] worked out at 32 µg/mL (≈ 86 µM); against Enterococcus faecium [5], 8 µg/mL (≈ 21.5 µM); against Streptococcus pyogenes, 128 µg/mL (≈ 344 µM); in series [1], 32 µg/mL (≈ 86 µM); in series [6], 16 µg/mL (≈ 43 µM); against Staphylococcus aureus [7], 4 µg/mL (≈ 10.7 µM). For the same molecule, the MIC in the series on Staphylococcus aureus [8] was 1 µg/mL (≈ 2.69 µM); in the series with Staphylococcus aureus [3], 2 µg/mL (≈ 5.37 µM); against Streptococcus oralis, more than 128 µg/mL. Moreover, the IC50 in the series on HepG2 came to 31.5 µg/mL (≈ 84.6 µM). Also, the PPB in [9] worked out at 93.5%. In the series with Staphylococcus aureus [3], `Oc1ccc(-c2nc(-c3ccc(Oc4ccc(C(F)(F)F)cc4)cc3)no2)cc1F` came in with a minimum inhibitory concentration (MIC) of 2 µg/mL (≈ 4.8 µM). The molecule `Cc1ccc(S(=O)(=O)N2CCC(c3nc(-c4ccc(Oc5ccccc5)cc4)no3)CC2)cc1` showed an MIC with Staphylococcus aureus [3] not below 128 µg/mL. Turning to `Oc1ccc(-c2nc(-c3ccc(Oc4ccc(F)cc4)cc3)no2)cc1`, the minimal inhibitory concentration (MIC) in the series on Staphylococcus aureus [3] stood at 1 µg/mL (≈ 2.87 µM). The same measure, in the same setting: to `FC(F)(F)c1ccc(Oc2ccc(-c3noc(-c4n[nH]cc4I)n3)cc2)cc1` belongs 2 µg/mL (≈ 4.01 µM); to `Oc1ccc(-c2nc(-c3ccc(Oc4ccc(C(F)(F)F)cc4)cc3)no2)cn1`, not below 128 µg/mL. The same measure, in the same setting: the value for `C[Si](C)(C)C#Cc1c[nH]nc1-c1nc(-c2ccc(Oc3ccc(C(F)(F)F)cc3)cc2)no1` was not below 128 µg/mL; that for `CC(C)Nc1c[nH]nc1-c1nc(-c2ccc(Oc3ccccc3)cc2)no1` was 0.5 µg/mL (≈ 1.38 µM); that for `Nc1cc(-c2nc(-c3ccc(Oc4ccc(F)cc4)cc3)no2)cnc1O` was not below 128 µg/mL. The same measure, in the same setting: the value for `Cl.NC(Cc1ccccc1)c1nc(-c2ccc(Oc3ccccc3)cc2)no1` (stereo not drawn) was not below 128 µg/mL; that for `[O-][n+]1ccc(-c2nc(-c3ccc(Oc4ccccc4)cc3)no2)cc1` was not below 128 µg/mL. Take `O=c1[nH]c(-c2ccc(Oc3ccccc3)cc2)no1`: in the series with Staphylococcus aureus [3], the MIC was not below 128 µg/mL.

`CCOP(=O)(OCC)c1c[nH]nc1-c1nc(-c2ccc(Oc3ccc(C(F)(F)F)cc3)cc2)no1` registered an MIC in the series with Staphylococcus aureus [3] not below 128 µg/mL. In the series on Staphylococcus aureus [3], `CC(C)CNc1c[nH]nc1-c1nc(-c2ccc(Oc3ccc(C(F)(F)F)cc3)cc2)no1` came in with an MIC not below 128 µg/mL. On the same count and under the same terms, the value for `Nc1cc(-c2nc(-c3ccc(Oc4ccc(C(F)(F)F)cc4)cc3)no2)cnc1O` was not below 128 µg/mL; that for `Oc1ccccc1-c1nc(-c2ccc(Oc3ccccc3)cc2)no1` was not below 128 µg/mL. Still for that read-out and setting: the value for `Nc1c(F)cc(-c2nc(-c3ccc(Oc4ccccc4)cc3)no2)cc1F` was 8 µg/mL (≈ 21.9 µM). The same measure, in the same setting: the value for `Oc1ccc(-c2nc(-c3ccc(Oc4ccc(F)cc4)cc3)no2)cc1F` was 2 µg/mL (≈ 5.46 µM); that for `c1ccc(Oc2ccc(-c3noc(-c4ccncc4)n3)cc2)cc1` was not below 128 µg/mL. `CCOP(=O)(OCC)c1ccc(-c2nc(-c3ccc(Oc4ccc(F)cc4)cc3)no2)cc1` yielded an MIC in the series with Staphylococcus aureus [3] not below 128 µg/mL. Still for that read-out and setting: to `Cc1ccc(S(=O)(=O)N2CCC(c3nc(-c4ccc(Oc5ccc(F)cc5)cc4)no3)CC2)cc1` belongs not below 128 µg/mL. As to `CC(C)(C)OC(=O)N1CCC(Nc2c[nH]nc2-c2nc(-c3ccc(Oc4ccc(C(F)(F)F)cc4)cc3)no2)CC1`, the MIC in the series on Staphylococcus aureus [3] is not below 128 µg/mL.

Take `Fc1ccc(-c2nc(-c3ccc(Oc4ccccc4)cc3)no2)cc1`: the MIC in the series with Staphylococcus aureus [3] was not below 128 µg/mL. Same read-out and setting: to `COc1ccc(-c2nc(-c3ccc(Oc4ccc(F)cc4)cc3)no2)cc1[N+](=O)[O-]` belongs not below 128 µg/mL. In the series on Staphylococcus aureus [3], `Ic1c[nH]nc1-c1nc(-c2ccc(Oc3ccccc3)cc2)no1` had an MIC of 1 µg/mL (≈ 2.32 µM).

Molecule `Fc1ccc(Oc2ccc(-c3noc(-c4n[nH]c5ccccc45)n3)cc2)cc1` showed an MIC against Staphylococcus aureus [3] not below 128 µg/mL.

Molecule `O=C1CC(c2nc(-c3ccc(Oc4ccc(C(F)(F)F)cc4)cc3)no2)NC(=O)N1` (stereo not drawn) yielded an MIC in the series on Staphylococcus aureus [3] not below 128 µg/mL. In turn, `NC(=O)c1ccc(-c2nc(-c3ccc(Oc4ccc(F)cc4)cc3)no2)cc1` had an MIC against Staphylococcus aureus [3] not below 128 µg/mL.

As to `Fc1ccc(Oc2ccc(-c3noc(-c4c[nH]c5ncccc45)n3)cc2)cc1`, the MIC against Staphylococcus aureus [3] was not below 128 µg/mL. Still for that read-out and setting: the value for `Oc1ccc(-c2nc(-c3ccc(Oc4ccccc4)cc3)no2)cc1` was 1 µg/mL (≈ 3.03 µM); that for `Nc1cncc(-c2nc(-c3ccc(Oc4ccc(C(F)(F)F)cc4)cc3)no2)c1` was not below 128 µg/mL; that for `O=[N+]([O-])c1cc(-c2nc(-c3ccc(Oc4ccc(F)cc4)cc3)no2)cnc1O` was 8 µg/mL (≈ 20.3 µM). For the molecule `Nc1ccc(-c2nc(-c3ccc(Oc4ccc(F)cc4)cc3)no2)cc1`, the MIC in the series on Staphylococcus aureus [3] is not below 128 µg/mL.

`O=C(O)c1ccc(-c2nc(-c3ccc(Oc4ccc(F)cc4)cc3)no2)cc1`: the MIC against Staphylococcus aureus [3] was not below 128 µg/mL. For the molecule `c1ccc(Oc2ccc(-c3noc(C4CCOCC4)n3)cc2)cc1`, the MIC against Staphylococcus aureus [3] is not below 128 µg/mL.

`FC(F)(F)c1ccc(Oc2ccc(-c3noc(-c4nc[nH]n4)n3)cc2)cc1`: the MIC in the series with Staphylococcus aureus [3] was not below 128 µg/mL. In the series with Staphylococcus aureus [3], `Fc1ccc(Oc2ccc(-c3noc(-c4ccc5[nH]ccc5c4)n3)cc2)cc1` came in with an MIC of 1 µg/mL (≈ 2.69 µM). `c1ccc(Oc2ccc(-c3noc(-c4ccc5[nH]ncc5c4)n3)cc2)cc1` came in with an MIC in the series on Staphylococcus aureus [3] not below 128 µg/mL. In the series with Staphylococcus aureus [3], `CCCCNc1c[nH]nc1-c1nc(-c2ccc(Oc3ccc(C(F)(F)F)cc3)cc2)no1` came in with an MIC not below 128 µg/mL.

What is called MIC is the lowest concentration found to suppress growth. A high value points to a less susceptible organism. One may read the IC50 as the concentration that inhibits the measured activity by half.

Source of the values: ChEMBL document CHEMBL3407479, “Structure-activity relationship for the oxadiazole class of antibiotics” (J Med Chem, 2015).
